# Measured values: ChEMBL document CHEMBL2311388, “Carbamoyl pyridone HIV-1 integrase inhibitors. 2. Bi- and tricyclic derivatives result in superior antiviral and pharmacokinetic profiles” (J Med Chem, 2013)
# System: not listed separately
# Assay: Half life in rat at 1 mg/kg, iv and 5 mg/kg, po
# Assay type: ADME, organism-based
# Settings: in vivo
row,SMILES,half-life
1,COC(=O)c1[nH]cc(C(=O)NCc2ccc(F)cc2)c(=O)c1O,4.7 h
2,COCCN1C(=O)c2c(O)c(=O)c(C(=O)NCc3ccc(F)cc3)cn2CC1O (stereo unspecified),7.6 h
3,O=C(NCc1ccc(F)cc1)c1cn2c(c(O)c1=O)C(=O)N1CCCOC1C2 (racemic),17 h
4,COCCn1ccn2cc(C(=O)NCc3ccc(F)cc3)c(=O)c(O)c2c1=O,11 h
5,COCCN1CCn2cc(C(=O)NCc3ccc(F)cc3)c(=O)c(O)c2C1=O,3.4 h

# System: not listed separately
# Assay: Oral bioavailability in rat at 5 mg/kg
# Assay type: ADME, organism-based
# Settings: in vivo
row,SMILES,bioavailability
1,COCCN1C(=O)c2c(O)c(=O)c(C(=O)NCc3ccc(F)cc3)cn2CC1O (stereo unspecified),14%
2,COCCn1ccn2cc(C(=O)NCc3ccc(F)cc3)c(=O)c(O)c2c1=O,40%
3,COCCN1CCn2cc(C(=O)NCc3ccc(F)cc3)c(=O)c(O)c2C1=O,41%

# System: Human immunodeficiency virus 1
# Assay: Antiviral activity against wild type HIV1 3B infected in human MT4 cells assessed as cell viability by MTT assay in presence of human serum albumin
# Assay type: functional, organism-based
# Settings: Human immunodeficiency virus 1, 3B
# In short: (§1)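 HIV-1 replication in MT-4 cells read by MTT. Values are mean ± s.d. of three independent experiments. The protein-adjusted value is derived from the MT-4/MTT IC50 and the shift seen with human serum albumin. Detailed conditions are those of the earlier paper in the series.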
row,SMILES,IC50
1,CC(C)N1CCCN2C(=O)c3c(O)c(=O)c(C(=O)NCc4ccc(F)cc4)cn3CC21 (racemic),32.3 nM
2,O=C(NCc1ccc(F)cc1)c1cn2c(c(O)c1=O)C(=O)N(CCN1CCOCC1)CC2,34 nM
3,O=C(NCc1ccc(F)cc1)c1cn2c(c(O)c1=O)C(=O)N(C1CCCCC1)CC2,29 nM
4,O=C(NCc1ccc(F)cc1)c1cn2c(c(O)c1=O)C(=O)N1CCOC1C2 (racemic),140 nM
5,CC(=O)N1CCCN2C(=O)c3c(O)c(=O)c(C(=O)NCc4ccc(F)cc4)cn3CC12 (racemic),58 nM
6,CN(C)C(=O)CN1CCn2cc(C(=O)NCc3ccc(F)cc3)c(=O)c(O)c2C1=O,62 nM
7,O=C(NCc1ccc(F)cc1)c1cn2ccn(CCN3CCOCC3)c(=O)c2c(O)c1=O,20 nM
8,CN1CCCCN2C(=O)c3c(O)c(=O)c(C(=O)NCc4ccc(F)cc4)cn3CC12 (racemic),31.4 nM
9,COCCN1C(=O)c2c(O)c(=O)c(C(=O)NCc3ccc(F)cc3)cn2CC1O (stereo unspecified),14.1 nM
10,O=C(NCc1ccc(F)cc1)c1cn2c(c(O)c1=O)C(=O)N1CCCOC1C2 (racemic),26.9 nM
11,COCCn1ccn2cc(C(=O)NCc3ccc(F)cc3)c(=O)c(O)c2c1=O,27 nM
12,COCCN1CCn2cc(C(=O)NCc3ccc(F)cc3)c(=O)c(O)c2C1=O,18 nM

# System: not listed separately
# Assay: Cytotoxicity against human MT4 cells assessed as growth inhibition after 4 days by MTT assay
# Assay type: cell-based
# Settings: not given
# In short: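 MT-4 cells; values given as mean ± s.d. of three independent experiments.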
row,SMILES,CC50 at 96 h
1,CC(C)N1CCCN2C(=O)c3c(O)c(=O)c(C(=O)NCc4ccc(F)cc4)cn3CC21 (racemic),7200 nM
2,O=C(NCc1ccc(F)cc1)c1cn2c(c(O)c1=O)C(=O)N(CCN1CCOCC1)CC2,160000 nM
3,O=C(NCc1ccc(F)cc1)c1cn2c(c(O)c1=O)C(=O)N(C1CCCCC1)CC2,> 240000 nM
4,O=C(NCc1ccc(F)cc1)c1cn2c(c(O)c1=O)C(=O)N1CCOC1C2 (racemic),72000 nM
5,CC(=O)N1CCCN2C(=O)c3c(O)c(=O)c(C(=O)NCc4ccc(F)cc4)cn3CC12 (racemic),> 200000 nM
6,CN(C)C(=O)CN1CCn2cc(C(=O)NCc3ccc(F)cc3)c(=O)c(O)c2C1=O,> 200000 nM
7,O=C(NCc1ccc(F)cc1)c1cn2ccn(CCN3CCOCC3)c(=O)c2c(O)c1=O,36000 nM
8,CN1CCCCN2C(=O)c3c(O)c(=O)c(C(=O)NCc4ccc(F)cc4)cn3CC12 (racemic),> 200000 nM
9,COCCN1C(=O)c2c(O)c(=O)c(C(=O)NCc3ccc(F)cc3)cn2CC1O (stereo unspecified),83000 nM
10,O=C(NCc1ccc(F)cc1)c1cn2c(c(O)c1=O)C(=O)N1CCCOC1C2 (racemic),18000 nM
11,COCCn1ccn2cc(C(=O)NCc3ccc(F)cc3)c(=O)c(O)c2c1=O,> 200000 nM
12,COCCN1CCn2cc(C(=O)NCc3ccc(F)cc3)c(=O)c(O)c2C1=O,52000 nM

# System: not listed separately
# Assay: Ratio of plasma concentration in rat after 24 hrs to IC50 for wild type HIV1 3B infected in human MT4 cells in presence of human serum albumin
# Assay type: ADME, cell-based
# Settings: mt4, 24 h
row,SMILES,Ratio
1,COC(=O)c1[nH]cc(C(=O)NCc2ccc(F)cc2)c(=O)c1O,3.4
2,COCCN1C(=O)c2c(O)c(=O)c(C(=O)NCc3ccc(F)cc3)cn2CC1O (stereo unspecified),117
3,O=C(NCc1ccc(F)cc1)c1cn2c(c(O)c1=O)C(=O)N1CCCOC1C2 (racemic),685
4,COCCn1ccn2cc(C(=O)NCc3ccc(F)cc3)c(=O)c(O)c2c1=O,2600
5,COCCN1CCn2cc(C(=O)NCc3ccc(F)cc3)c(=O)c(O)c2C1=O,27

# System: Human immunodeficiency virus 1
# Assay: Selectivity ratio of IC50 for RAL-resistant HIV1 harboring integrase Q148K mutant to IC50 for wild type HIV1 3B
# Assay type: functional
# Settings: not given
row,SMILES,Ratio IC50
1,CC(C)N1CCCN2C(=O)c3c(O)c(=O)c(C(=O)NCc4ccc(F)cc4)cn3CC21 (racemic),9.1
2,O=C(NCc1ccc(F)cc1)c1cn2c(c(O)c1=O)C(=O)N(C1CCCCC1)CC2,>250
3,COC(=O)c1[nH]cc(C(=O)NCc2ccc(F)cc2)c(=O)c1O,200
4,O=C(NCc1ccc(F)cc1)c1cn2c(c(O)c1=O)C(=O)N1CCOC1C2 (racemic),19
5,O=C(NCc1ccc(F)cc1)c1cn2ccn(CCN3CCOCC3)c(=O)c2c(O)c1=O,>250
6,CN1CCCCN2C(=O)c3c(O)c(=O)c(C(=O)NCc4ccc(F)cc4)cn3CC12 (racemic),4.2
7,COCCN1C(=O)c2c(O)c(=O)c(C(=O)NCc3ccc(F)cc3)cn2CC1O (stereo unspecified),2.1
8,O=C(NCc1ccc(F)cc1)c1cn2c(c(O)c1=O)C(=O)N1CCCOC1C2 (racemic),2.8
9,COCCn1ccn2cc(C(=O)NCc3ccc(F)cc3)c(=O)c(O)c2c1=O,35
10,COCCN1CCn2cc(C(=O)NCc3ccc(F)cc3)c(=O)c(O)c2C1=O,18

# System: not listed separately
# Assay: Total clearance in rat at 1 mg/kg, iv and 5 mg/kg, po
# Assay type: ADME, organism-based
# Settings: in vivo
row,SMILES,clearance
1,COCCN1C(=O)c2c(O)c(=O)c(C(=O)NCc3ccc(F)cc3)cn2CC1O (stereo unspecified),0.24 mL/min/kg
2,O=C(NCc1ccc(F)cc1)c1cn2c(c(O)c1=O)C(=O)N1CCCOC1C2 (racemic),0.1 mL/min/kg
3,COCCn1ccn2cc(C(=O)NCc3ccc(F)cc3)c(=O)c(O)c2c1=O,0.02 mL/min/kg
4,COCCN1CCn2cc(C(=O)NCc3ccc(F)cc3)c(=O)c(O)c2C1=O,0.51 mL/min/kg

# System: Human immunodeficiency virus 1
# Assay: Selectivity ratio of IC50 for wild type HIV1 3B infected in human MT4 cells in presence of human serum albumin to IC50 for wild type HIV1 3B infected in human MT4 cells
# Assay type: functional
# Settings: not given
row,SMILES,Ratio IC50
1,CC(C)N1CCCN2C(=O)c3c(O)c(=O)c(C(=O)NCc4ccc(F)cc4)cn3CC21 (racemic),4.3
2,O=C(NCc1ccc(F)cc1)c1cn2c(c(O)c1=O)C(=O)N(CCN1CCOCC1)CC2,1.6
3,O=C(NCc1ccc(F)cc1)c1cn2c(c(O)c1=O)C(=O)N(C1CCCCC1)CC2,4.4
4,COC(=O)c1[nH]cc(C(=O)NCc2ccc(F)cc2)c(=O)c1O,12
5,O=C(NCc1ccc(F)cc1)c1cn2c(c(O)c1=O)C(=O)N1CCOC1C2 (racemic),52
6,CC(=O)N1CCCN2C(=O)c3c(O)c(=O)c(C(=O)NCc4ccc(F)cc4)cn3CC12 (racemic),2
7,CN(C)C(=O)CN1CCn2cc(C(=O)NCc3ccc(F)cc3)c(=O)c(O)c2C1=O,2.4
8,O=C(NCc1ccc(F)cc1)c1cn2ccn(CCN3CCOCC3)c(=O)c2c(O)c1=O,3
9,CN1CCCCN2C(=O)c3c(O)c(=O)c(C(=O)NCc4ccc(F)cc4)cn3CC12 (racemic),4.9
10,COCCN1C(=O)c2c(O)c(=O)c(C(=O)NCc3ccc(F)cc3)cn2CC1O (stereo unspecified),3.7
11,O=C(NCc1ccc(F)cc1)c1cn2c(c(O)c1=O)C(=O)N1CCCOC1C2 (racemic),7.9
12,COCCn1ccn2cc(C(=O)NCc3ccc(F)cc3)c(=O)c(O)c2c1=O,17
13,COCCN1CCn2cc(C(=O)NCc3ccc(F)cc3)c(=O)c(O)c2C1=O,3.1

# System: Human immunodeficiency virus 1
# Assay: Selectivity ratio of IC50 for RAL-resistant HIV1 harboring integrase Y143R mutant to IC50 for wild type HIV1 3B
# Assay type: functional
# Settings: not given
row,SMILES,Ratio IC50
1,COC(=O)c1[nH]cc(C(=O)NCc2ccc(F)cc2)c(=O)c1O,1.5
2,COCCN1C(=O)c2c(O)c(=O)c(C(=O)NCc3ccc(F)cc3)cn2CC1O (stereo unspecified),1.5
3,O=C(NCc1ccc(F)cc1)c1cn2c(c(O)c1=O)C(=O)N1CCCOC1C2 (racemic),1.6
4,COCCn1ccn2cc(C(=O)NCc3ccc(F)cc3)c(=O)c(O)c2c1=O,1.6
5,COCCN1CCn2cc(C(=O)NCc3ccc(F)cc3)c(=O)c(O)c2C1=O,1.5

# System: Human immunodeficiency virus 1
# Assay: Antiviral activity against wild type HIV1 3B infected in human MT4 cells assessed as cell viability by MTT assay
# Assay type: functional, organism-based
# Settings: Human immunodeficiency virus 1, 3B
# In short: as §1
row,SMILES,IC50
1,CC(C)N1CCCN2C(=O)c3c(O)c(=O)c(C(=O)NCc4ccc(F)cc4)cn3CC21 (racemic),7.5 nM
2,O=C(NCc1ccc(F)cc1)c1cn2c(c(O)c1=O)C(=O)N(CCN1CCOCC1)CC2,21 nM
3,O=C(NCc1ccc(F)cc1)c1cn2c(c(O)c1=O)C(=O)N(C1CCCCC1)CC2,6.5 nM
4,O=C(NCc1ccc(F)cc1)c1cn2c(c(O)c1=O)C(=O)N1CCOC1C2 (racemic),2.7 nM
5,CC(=O)N1CCCN2C(=O)c3c(O)c(=O)c(C(=O)NCc4ccc(F)cc4)cn3CC12 (racemic),29 nM
6,CN(C)C(=O)CN1CCn2cc(C(=O)NCc3ccc(F)cc3)c(=O)c(O)c2C1=O,26 nM
7,O=C(NCc1ccc(F)cc1)c1cn2ccn(CCN3CCOCC3)c(=O)c2c(O)c1=O,6.6 nM
8,CN1CCCCN2C(=O)c3c(O)c(=O)c(C(=O)NCc4ccc(F)cc4)cn3CC12 (racemic),6.4 nM
9,COCCN1C(=O)c2c(O)c(=O)c(C(=O)NCc3ccc(F)cc3)cn2CC1O (stereo unspecified),3.8 nM
10,O=C(NCc1ccc(F)cc1)c1cn2c(c(O)c1=O)C(=O)N1CCCOC1C2 (racemic),3.4 nM
11,COCCn1ccn2cc(C(=O)NCc3ccc(F)cc3)c(=O)c(O)c2c1=O,1.6 nM
12,COCCN1CCn2cc(C(=O)NCc3ccc(F)cc3)c(=O)c(O)c2C1=O,5.9 nM

# System: not listed separately
# Assay: (§2) Volume of distribution at steady state in rat at 1 mg/kg, iv and 5 mg/kg, po
# Assay type: ADME, organism-based
# Settings: in vivo, read-out: Vdss
row,SMILES,Vd
1,COC(=O)c1[nH]cc(C(=O)NCc2ccc(F)cc2)c(=O)c1O,0.2 L/kg
2,COCCN1C(=O)c2c(O)c(=O)c(C(=O)NCc3ccc(F)cc3)cn2CC1O (stereo unspecified),0.14 L/kg
3,O=C(NCc1ccc(F)cc1)c1cn2c(c(O)c1=O)C(=O)N1CCCOC1C2 (racemic),0.13 L/kg
4,COCCN1CCn2cc(C(=O)NCc3ccc(F)cc3)c(=O)c(O)c2C1=O,0.12 L/kg

# System: Rattus norvegicus
# Assay: as §2
# Assay type: ADME, organism-based
# Settings: in vivo
row,SMILES,Vdss
1,COCCn1ccn2cc(C(=O)NCc3ccc(F)cc3)c(=O)c(O)c2c1=O,0.015 L/kg

# System: Human immunodeficiency virus 1
# Assay: Selectivity ratio of IC50 for RAL-resistant HIV1 harboring integrase N155H mutant to IC50 for wild type HIV1 3B
# Assay type: functional
# Settings: not given
row,SMILES,Ratio IC50
1,COC(=O)c1[nH]cc(C(=O)NCc2ccc(F)cc2)c(=O)c1O,21
2,COCCN1C(=O)c2c(O)c(=O)c(C(=O)NCc3ccc(F)cc3)cn2CC1O (stereo unspecified),1.5
3,O=C(NCc1ccc(F)cc1)c1cn2c(c(O)c1=O)C(=O)N1CCCOC1C2 (racemic),1.6
4,COCCn1ccn2cc(C(=O)NCc3ccc(F)cc3)c(=O)c(O)c2c1=O,3.7
5,COCCN1CCn2cc(C(=O)NCc3ccc(F)cc3)c(=O)c(O)c2C1=O,1.5
